ChEMBL document CHEMBL2069258, “Novel phosphoramidate prodrugs of N-acetyl-(D)-glucosamine with antidegenerative activity on bovine and human cartilage explants” (J Med Chem, 2012)

Legend:
Cartilage tissue [1] = test: Antidegenerative activity against bovine cartilage explant assessed as inhibition of IL1-induced of GAG release at 0.1 mM for 1 day before IL-1 treatment measured after 6 days by colorimetric analysis relative to control; assay type: functional; conditions: Bos taurus
In short: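 Articular cartilage explants from different cows, equilibrated 24 h, then cultured one day in DMEM + hydrolyzed lactalbumin + 50 μg/mL vitamin C + penicillin/streptomycin + ITS with or without compound (0.1 mM). GAG release then induced with 10 ng IL-1 and continued six days, medium changed every two days. Medium GAG measured by Blyscan colorimetric assay. GAG fold-increase versus minus-IL-1 control. Percent reduction relative to IL-1-only fold. Triplicates per experiment, mean of n experiments.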

[2] = Cytotoxicity against bovine articular chondrocytes assessed as cell viability at 0.1 mM by MTT assay relative to control; design: species or system Bos taurus; conditions: cattle, read-out: Activity
In short: (§1)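 Chondrocyte monolayers tested in parallel with the explant work. Viability measured by MTT and expressed as percent of untreated cells (no compound = 100%). Mean and SE over n experiments, each in triplicate.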

[3] = Cytotoxicity against bovine articular chondrocytes assessed as cell viability at 1 mM by MTT assay relative to control; design: species or system Bos taurus; conditions: cattle, read-out: Activity
In short: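 Chondrocyte monolayer cultures exposed to compound in parallel with the explant experiments. Viability read by MTT, as percent of untreated control cells (100%). Mean of n experiments from different cows, each run in triplicate.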

[4] = Antidegenerative activity against human cartilage explant assessed as inhibition of IL1-induced of GAG release at 10 uM for 1 day before IL-1 treatment measured after 6 days by colorimetric analysis relative to control; assay type: functional; conditions: Cartilage tissue
In short: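 Human cartilage explants, equilibrated 24 h, then cultured one day in DMEM + hydrolyzed lactalbumin + 50 μg/mL vitamin C + penicillin/streptomycin + ITS with compound. 10 ng IL-1 then added and culture continued six days, medium replaced every two days. Medium GAG measured by Blyscan colorimetric assay. Percent reduction = (mean control − mean sample release)/control × 100, against a 0.25% DMSO + IL-1 control.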

[5] = Cytotoxicity against human articular chondrocytes assessed as metabolic activity at 10 uM by WST-1 assay; conditions: read-out: Activity
Serum = test: Stability of compound in human serum assessed as hydrolysis after 17 hrs by NMR analysis; assay type: ADME, cell-free
In short: (§2)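 Prodrug disappearance followed by NMR in guinea pig or human serum at 37 °C, pH 7.0. Half-life taken from the apparent first-order rate constant, by linear regression of pseudo-first-order plots of prodrug concentration versus time.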

[6] = Stability of compound in guinea pig serum assessed as hydrolysis after 17 hrs by NMR analysis; assay type: ADME, cell-free, Cavia porcellus; in short: as §2
[7] = Cytotoxicity against human articular chondrocytes assessed as metabolic activity at 250 uM by WST-1 assay; conditions: read-out: Activity
In short: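 Metabolic activity measured by WST-1 in parallel with the human explant assay and reported as a percentage.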

Cartilage tissue [8] = test: Antidegenerative activity against bovine cartilage explant assessed as inhibition of IL1-induced of GAG release at 10 mM for 1 day before IL-1 treatment measured after 6 days by colorimetric analysis relative to control; assay type: functional; conditions: Bos taurus
In short: (§3)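 Articular cartilage explants from different cows, equilibrated 24 h, then cultured 1 day in DMEM with hydrolyzed lactalbumin, 50 μg/mL vitamin C, penicillin/streptomycin and ITS, with or without compound. IL-1 10 ng added; medium changed every two days; harvested 6 days later. GAG in medium by Blyscan colorimetric assay. Fold increase over minus-IL-1 control used to derive % reduction versus IL-1-only fold. Triplicate per experiment; mean and SE over n cows.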

Cartilage tissue [9] = test: Antidegenerative activity against bovine cartilage explant assessed as inhibition of IL1-induced of GAG release at 1 mM for 1 day before IL-1 treatment measured after 6 days by colorimetric analysis relative to control; assay type: functional; conditions: Bos taurus; in short: as §3
[10] = Antidegenerative activity against human cartilage explant assessed as inhibition of IL1-induced of GAG release at 250 uM for 1 day before IL-1 treatment measured after 6 days by colorimetric analysis relative to control; assay type: functional; conditions: Cartilage tissue
In short: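 Human explants: 24 h equilibration, 1 day preincubation with compound in DMEM/lactalbumin/vitamin C/ITS medium, then IL-1 10 ng for 6 days with medium renewed every two days. Compounds dissolved in DMSO, with a 0.25% DMSO control. GAG released measured colorimetrically (Blyscan). % reduction = (mean control release − mean sample release)/control release × 100.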

[11] = Cytotoxicity against bovine articular chondrocytes assessed as cell viability at 10 mM by MTT assay relative to control; design: species or system Bos taurus; conditions: cattle, read-out: Activity; in short: as §1

Q: For CCOC(=O)CN(C)P(=O)(Oc1ccc(OC)cc1)O[C@H]1[C@H](O)[C@@H](CO)O[C@H](O)[C@@H]1NC(C)=O (stereo partly specified), which inhibition at 100 µM (Cartilage tissue [1]) is on record?
A: -24.9%

Q: What about the viability at 100 µM [2] of the same compound?
A: 32%

Q: What about the viability at 1000 µM [3] of the same compound?
A: 80%

Q: Which inhibition at 100 µM (Cartilage tissue [1]) does the source give for COc1ccc(OP(=O)(O[C@H]2[C@H](O)[C@@H](CO)O[C@H](O)[C@@H]2NC(C)=O)N2CCC[C@H]2C(=O)OC(C)C)cc1 (stereo partly specified) here?
A: 17.5%

Q: What about the inhibition at 10 µM [4] of the same compound?
A: 24.4%

Q: And the viability at 100 µM [2]?
A: 90%

Q: And the viability at 10 µM [5]?
A: 79.4%

Q: Which inhibition at 100 µM (Cartilage tissue [1]) does the source give for CCC(C)OC(=O)[C@@H]1CCCN1P(=O)(Oc1ccc(OC)cc1)O[C@H]1[C@H](O)[C@@H](CO)O[C@H](O)[C@@H]1NC(C)=O (stereo partly specified) here?
A: -4.4%

Q: What about the inhibition at 10 µM [4] of the same compound?
A: 27.1%

Q: And the viability at 100 µM [2]?
A: 96%

Q: And the viability at 1000 µM [3]?
A: 7%

Q: What about the viability at 10 µM [5] of the same compound?
A: 53.9%

Q: With COc1ccc(OP(=O)(O[C@H]2[C@H](O)[C@@H](CO)O[C@H](O)[C@@H]2NC(C)=O)N2CCC[C@H]2C(=O)OC2CCCCC2)cc1 (stereo partly specified) as the compound, how does the inhibition at 100 µM (Cartilage tissue [1]) read?
A: -9.6%

Q: What does the source list for CCC[C@H](NP(=O)(Oc1ccc(OC)cc1)O[C@H]1[C@H](O)[C@@H](CO)O[C@H](O)[C@@H]1NC(C)=O)C(=O)OCC (stereo partly specified)?
A: inhibition at 100 µM (Cartilage tissue [1]): 11.8%; viability at 100 µM [2]: 93%

Q: For COc1ccc(OP(=O)(O[C@H]2[C@H](O)[C@@H](CO)O[C@H](O)[C@@H]2NC(C)=O)N2CCC[C@H]2C(=O)OC(C)(C)C)cc1 (stereo partly specified), which inhibition at 100 µM (Cartilage tissue [1]) is on record?
A: -8%

Q: What about the Stability (Serum) of the same compound?
A: Stable

Q: What about the viability at 100 µM [2] of the same compound?
A: 91%

Q: And the Stability [6]?
A: Stable

Q: What about the viability at 1000 µM [3] of the same compound?
A: 5%

Q: With COC(=O)[C@@H](NP(=O)(Oc1ccc(OC)cc1)O[C@H]1[C@H](O)[C@@H](CO)O[C@H](O)[C@@H]1NC(C)=O)C(C)C (stereo partly specified) as the compound, how does the inhibition at 100 µM (Cartilage tissue [1]) read?
A: -4.4%

Q: What about the viability at 100 µM [2] of the same compound?
A: 96%

Q: For COc1ccc(OP(=O)(O[C@H]2[C@H](O)[C@@H](CO)O[C@H](O)[C@@H]2NC(C)=O)N2CCC[C@H]2C(=O)OCc2ccccc2)cc1 (stereo partly specified), which inhibition at 10 µM [4] is on record?
A: 28.8%

Q: And the viability at 10 µM [5]?
A: 115%

Q: Which results are given for CCOC(=O)[C@@H]1CCCN1P(=O)(Oc1ccc(OC)cc1)O[C@H]1[C@H](O)[C@@H](CO)O[C@H](O)[C@@H]1NC(C)=O (stereo partly specified)?
A: inhibition at 10 µM [4]: 38%; viability at 10 µM [5]: 66.4%

Q: What does the source list for CCCCOC(=O)[C@@H]1CCCN1P(=O)(Oc1ccc(OC)cc1)O[C@H]1[C@H](O)[C@@H](CO)O[C@H](O)[C@@H]1NC(C)=O (stereo partly specified)?
A: inhibition at 10 µM [4]: 30.4%; viability at 10 µM [5]: 87.1%

Q: Which results are given for CCOC(=O)[C@@H]1CCCN1P(=O)(Oc1ccc(OC)cc1)O[C@H]1[C@H](O)[C@@H](NC(C)=O)[C@H](O)O[C@@H]1CO (stereo partly specified)?
A: inhibition at 10 µM [4]: 17.4%; viability at 10 µM [5]: 107%

Q: What does the source list for COc1ccc(OP(=O)(N[C@@H](C)C(=O)OCc2ccccc2)O[C@H]2[C@H](O)[C@@H](CO)O[C@H](OC)[C@@H]2NC(C)=O)cc1 (stereo partly specified)?
A: inhibition at 100 µM (Cartilage tissue [1]): -19%; viability at 100 µM [2]: 78%

Q: Which inhibition at 100 µM (Cartilage tissue [1]) does the source give for COc1ccc(OP(=O)(N[C@H](C(=O)OCc2ccccc2)C(C)C)O[C@H]2[C@H](O)[C@@H](CO)O[C@H](OC)[C@@H]2NC(C)=O)cc1 (stereo partly specified) here?
A: 9.4%

Q: And the viability at 100 µM [2]?
A: 99%

Q: Which inhibition at 100 µM (Cartilage tissue [1]) does the source give for CCOC(=O)[C@@H]1CCCN1P(=O)(Oc1ccc(OC)cc1)O[C@H]1[C@H](O)[C@@H](CO)O[C@H](OC)[C@@H]1NC(C)=O (stereo partly specified) here?
A: -53.7%

Q: What about the viability at 100 µM [2] of the same compound?
A: 62%

Q: For CCOC(=O)[C@@H](NP(=O)(Oc1ccc(OC)cc1)O[C@H]1[C@H](O)[C@@H](CO)O[C@H](OC)[C@@H]1NC(C)=O)C(C)C (stereo partly specified), which inhibition at 100 µM (Cartilage tissue [1]) is on record?
A: -52.5%

Q: And the viability at 100 µM [2]?
A: 85%

Q: For CCOC(=O)CN(C)P(=O)(Oc1ccc(OC)cc1)O[C@H]1[C@H](O)[C@@H](CO)O[C@H](OC)[C@@H]1NC(C)=O (stereo partly specified), which inhibition at 100 µM (Cartilage tissue [1]) is on record?
A: -23.2%

Q: And the viability at 100 µM [2]?
A: 100%

Q: What does the source list for N[C@H]1C(O)O[C@H](CO)[C@@H](O)[C@@H]1O (stereo partly specified) [GLUCOSAMINE]?
A: inhibition at 100 µM (Cartilage tissue [1]): 0.8%; inhibition at 10 µM [4]: 10.3%; viability at 250 µM [7]: 85.3%; inhibition at 10000 µM (Cartilage tissue [8]): 19%; viability at 100 µM [2]: 106%; inhibition at 1000 µM (Cartilage tissue [9]): 3.4%; viability at 1000 µM [3]: 88%; inhibition at 250 µM [10]: 14.1%; viability at 10 µM [5]: 107%; viability at 10000 µM [11]: 56%

Q: Which results are given for CC(=O)N[C@@H]1[C@@H](O)[C@H](O)[C@@H](CO)O[C@H]1O [N-ACETYLGLUCOSAMINE]?
A: inhibition at 100 µM (Cartilage tissue [1]): 5.4%; inhibition at 10000 µM (Cartilage tissue [8]): 9.3%; viability at 100 µM [2]: 107%; inhibition at 1000 µM (Cartilage tissue [9]): -1%; viability at 1000 µM [3]: 70%; viability at 10000 µM [11]: 61%
